# Measurements from different studies.
# Compare with care: the assays were run in different laboratories.
# Target: 5'-AMP-activated protein kinase catalytic subunit alpha-2 (PRKAA2, Homo sapiens, UniProt P54646)
Compound,observed,technique,concentration,remaining binding [%]
CC1CCCN1c1nccc(-c2cnn3ncccc23)n1 (stereo not shown),binding,,1 µM,100
Nc1ncc2c(n1)-c1c([nH]c3ccc(C#CC4CC4)cc13)CCCC2,binding,competition with immobilised ligand,1 µM,85
O=C(NCCCN1CCOCC1)c1ccc(Nc2nccc(-c3cc4ccccc4s3)n2)cc1,binding,competition with immobilised ligand,1 µM,41
COc1ncc2cc3ccccc3nc2c1C#N,cell-free assay,competition with immobilised ligand,5 µM,96
CNC(=O)Nc1ccc2c(c1)CC[C@@]21OC(=O)N(CC(=O)N(Cc2ccc(F)cc2)[C@@H](C)C(F)(F)F)C1=O,cell-free assay,competition with immobilised ligand,1 µM,99
CN(C)c1nccc(-c2cnn3ncccc23)n1,binding,,1 µM,100
CC1=C(C#N)[C@@H](c2ccc3[nH]nc(C)c3c2)C(C#N)=C(c2ccc(Cl)cc2)N1,cell-free assay,competition with immobilised ligand,1 µM,95.3
N[C@H]1CCN(c2nccc(-c3cnn4ncccc34)n2)C1,binding,,1 µM,100
COc1cnc(Nc2cccc(S(N)(=O)=O)c2)nc1N1CCN(c2ccccc2)C(=O)C1,binding,competition with immobilised ligand,1 µM,100
COc1ccnn2ncc(-c3ccnc(N(C)C)n3)c12,binding,,1 µM,79
O=C(NCCCN1CCOCC1)c1ccc(Nc2ncc(Cl)c(-c3ccc(Cl)s3)n2)cc1,binding,competition with immobilised ligand,1 µM,17
O=C(NCC1CCOCC1)c1n[nH]cc1NC(=O)c1c(F)cccc1F,binding,competition with immobilised ligand,1 µM,100
CCN1CCN(Cc2ccc(C(=O)Nc3ccc(C)c(Oc4ccc5c(c4)CC(=O)N5)c3)cc2C(F)(F)F)CC1,binding,competition with immobilised ligand,1 µM,100
F[C@@H]1CCN(c2nccc(-c3cnn4ncccc34)n2)C1,binding,,1 µM,100
CNC(=O)Nc1ccc2c(c1)[C@@]1(CC2)OC(=O)N(CC(=O)N(Cc2ccc(F)cc2)[C@@H](C)C(F)(F)F)C1=O,cell-free assay,competition with immobilised ligand,1 µM,57
C[C@H]1CCN(c2nccc(-c3cnn4ncccc34)n2)C1,binding,,1 µM,84
CN(C)c1ncnc(-c2ccc3nc(Nc4cc(CN5CCN(C(=O)CC(F)(F)F)CC5)ccn4)[nH]c3c2)c1Cl,cell-free assay,competition with immobilised ligand,1 µM,100
CNC(=O)[C@@H]1CC[C@@H](n2c(-c3ccc4cnccc4c3)nc3ccc(C(=O)NCc4cccc(C(N)=O)c4)cc32)C1,binding,competition with immobilised ligand,1 µM,91
O=C(NCc1ncc(C(F)(F)F)cc1Cl)c1ccc2c(c1)C1(CCS(=O)(=O)CC1)[C@H](C1CC1)N2S(=O)(=O)c1ccc(F)cc1,cell-free assay,competition with immobilised ligand,1 µM,100
CN(c1nccc(-c2cnn3ncccc23)n1)C1CC1,binding,,1 µM,100
CCC(=O)N[C@@H]1CC[C@H](C(=O)N(C)c2ccc(-c3nc4ccccc4o3)cc2)C1,cell-free assay,competition with immobilised ligand,1 µM,74
Cc1cnc(Nc2ccc(C(=O)N3CCC(N4CCCC4)CC3)cc2)nc1-c1cc2ccccc2s1,binding,competition with immobilised ligand,1 µM,7
